According to ChEMBL document CHEMBL2346587, “Design, synthesis, and evaluation of a water-soluble antofine analogue with high antiproliferative and antitumor activity” (Bioorg Med Chem, 2013):
Active and inactive are the calls of the source. The calls are words filed in the database; no cut-off is given here.

Legend:
[1] = biological target: T1, ATP-dependent translocase ABCB1 (Homo sapiens, UniProt P08183); experiment: Inhibition of P-gp activity in human paclitaxel-resistant A549 cells assessed as rhodamine 123 accumulation at 200 nM after 72 hrs by FACS analysis (reference value: 14.4 %); assay type: cell-based; set-up: scale not given: the % may be the effect or the level left; conditions: a549, 72 h, 0.2 µM
[2] = tested on: A549; experiment: Inhibition of AKT/mTOR signaling in human A549 cells assessed as inhibition of 4E-BP1 phosphorylation at 50 to 400 nM after 24 hrs by Western blot analysis; assay type: cell-based
How it was run: (§1)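 A549 cells plated at 3 × 10^5 per 60 mm dish, grown 24 h, then exposed to a concentration series for 24 h. Lysed in boiling SDS sample buffer with NaF and orthovanadate; protein by BCA; 25–50 µg run on 8–15% SDS-PAGE, transferred to PVDF, blocked in 5% milk/PBST, primary antibodies overnight at 4 °C, secondary 1–2 h, ECL detection.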

[3] = tested on: A549; experiment: Cell cycle arrest in human A549 cells assessed as accumulation at G0/G1 phase at 400 nM after 24 hrs by flow cytometry (reference value: 62.38 %); assay type: functional
[4] = tested on: A549; experiment: Cell cycle arrest in human A549 cells assessed as accumulation at G2/M phase at 100 nM after 24 hrs by flow cytometry (reference value: 22.84 %); assay type: functional
[5] = biological target: T1, ATP-dependent translocase ABCB1; experiment: Inhibition of P-gp activity in human paclitaxel-resistant A549 cells potentiation of 2.5 uM gefitinib-induced cytotoxicity at 0.05 uM by SRB assay; assay type: cell-based; conditions: a549, 0.05 µM
How it was run: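 A549-Pa cells plated at 5 × 10^4 cells/well and co-treated for 48 h with the compound (0–200 nM) plus paclitaxel or gefitinib; growth inhibition by SRB assay. Combination index computed at the 50% inhibition level as CI = D1/(Dx)1 + D2/(Dx)2, comparing combined versus single-agent concentrations.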

[6] = tested on: A549; experiment: Cell cycle arrest in human A549 cells assessed as accumulation at sub-G1 phase at 100 nM after 24 hrs by flow cytometry (reference value: 1.40 %); assay type: functional
[7] = tested on: SK-HEP1; experiment: Cytotoxicity against human SKHEP1 cells after 72 hrs by SRB assay; assay type: functional, cell-based; conditions: SK-HEP1, 72 h
How it was run: (§2)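 SRB growth assay: 5 × 10^3 cells/well exposed to a concentration series for 72 h; fixed in 10% TCA 30 min at 4 °C, stained with 0.4% SRB in 1% acetic acid 30 min, dye dissolved in 10 mM Tris pH 10.0, absorbance at 515 nm. Viability relative to vehicle control; IC50 by non-linear regression; at least three experiments. A549-Pa is a paclitaxel-resistant A549 subline.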

[8] = tested on: A549; experiment: Cell cycle arrest in human A549 cells assessed as accumulation at G0/G1 phase at 100 nM after 24 hrs by flow cytometry (reference value: 62.38 %); assay type: functional
[9] = tested on: A549; experiment: Cell cycle arrest in human A549 cells assessed as accumulation at S phase at 400 nM after 24 hrs by flow cytometry (reference value: 13.38 %); assay type: functional
[10] = tested on: A549; experiment: Inhibition of AKT/c-myc signaling in human A549 cells assessed as reduction in phospho-Rb level at 50 to 400 nM after 24 hrs by Western blot analysis; assay type: cell-based; how it was run: as §1
[11] = tested on: A549; experiment: Antitumor activity against paclitaxel-resistant human A549 cells xenografted in ip dosed athymic nu/nu BALB/c mouse assessed as inhibition of P-gp expression administered 35 days post-implantation 3 times a week by immunohistochemistry; assay type: functional, organism-based
How it was run: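 A549-Pa (paclitaxel-resistant) xenografts in female athymic BALB/c nu/nu mice, grown s.c. in right flank and treated i.p. three times weekly in 1% cremophore/PBS once tumours reached 95–100 mm3. Excised tumour sections incubated overnight at 4 °C with P-glycoprotein antibody, detected by HRP-polymer system, hematoxylin counterstain, viewed by microscopy.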

[12] = tested on: Mus musculus; experiment: Toxicity in paclitaxel-resistant human A549 cells xenografted athymic nu/nu BALB/c mouse assessed as body weight change at 5 to 10 mg/kg, ip administered 3 times a week; assay type: organism-based; set-up: dose 5-10 mg/kg, route intraperitoneal; conditions: in vivo
How it was run: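 Six-week-old female BALB/c nu/nu mice received 2 × 10^6 A549-Pa cells in 0.1 mL RPMI subcutaneously in the right flank. Dosing began at 95–100 mm3 tumor volume, with five mice per group randomized. Compound in 1% cremophore/PBS was given intraperitoneally three times weekly; controls received equal vehicle volume. Body weight and overt toxicity were monitored.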

[13] = tested on: A549; experiment: Cell cycle arrest in human A549 cells assessed as accumulation at G0/G1 phase at 200 nM after 24 hrs by flow cytometry (reference value: 62.38 %); assay type: functional
[14] = tested on: A549; experiment: human A549 cells assessed as morphological changes at 50 to 400 nM after 24 hrs by inverted phase-contrast microscopy
[15] = tested on: A549; experiment: Cell cycle arrest in human A549 cells assessed as accumulation at S phase at 100 nM after 24 hrs by flow cytometry (reference value: 13.38 %); assay type: functional
[16] = tested on: A549; experiment: Effect on CDK2 protein expression at G0/G1 phase in human A549 cells at 50 to 400 nM after 24 hrs by Western blot analysis; assay type: functional, cell-based; how it was run: as §1
[17] = tested on: A549; experiment: Cell cycle arrest in human A549 cells assessed as accumulation at G0/G1 phase at 50 nM after 24 hrs by flow cytometry (reference value: 62.38 %); assay type: functional
[18] = tested on: SNU-638; experiment: Cytotoxicity against human SNU638 cells after 72 hrs by SRB assay; assay type: functional, cell-based; conditions: SNU-638, 72 h; how it was run: as §2
[19] = tested on: A549; experiment: Cell cycle arrest in human A549 cells assessed as accumulation at G2/M phase at 50 nM after 24 hrs by flow cytometry (reference value: 22.84 %); assay type: functional
[20] = tested on: A549; experiment: Antitumor activity against paclitaxel-resistant human A549 cells xenografted in athymic nu/nu BALB/c mouse assessed as inhibition of Ki-67 expression at 5 to 10 mg/kg, ip administered 35 days post-implantation 3 times a week by immunohistochemistry; assay type: functional, organism-based
How it was run: (§3)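 Female athymic BALB/c nu/nu mice, six weeks old; 2 × 10^6 A549 or A549-Pa cells in 0.1 mL RPMI injected s.c. into right flank on day 0. Dosing began at 95–100 mm3 tumour volume: drug in 1% cremophore in PBS given i.p. three times weekly; controls got vehicle; five mice/group. Tumour volume tracked every 3–5 days; tumours excised and weighed at end; sections immunostained for Ki-67.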

[21] = tested on: HCT-15; experiment: Cytotoxicity against human HCT15 cells after 72 hrs by SRB assay; assay type: functional, cell-based; conditions: HCT-15, 72 h; how it was run: as §2
[22] = tested on: A549; experiment: Inhibition of AKT-mediated mTOR phosphorylation at Ser2448 residue in human A549 cells at 50 to 400 nM after 24 hrs by Western blot analysis; assay type: cell-based; how it was run: as §1
[23] = tested on: A549; experiment: Cell cycle arrest in human A549 cells assessed as accumulation at sub-G1 phase at 400 nM after 24 hrs by flow cytometry (reference value: 1.40 %); assay type: functional
[24] = tested on: A549; experiment: Antitumor activity against human A549 cells xenografted in athymic nu/nu BALB/c mouse assessed as inhibition of Ki-67 expression at 5 to 10 mg/kg, ip administered 35 days post-implantation 3 times a week by immunohistochemistry; assay type: functional, organism-based; how it was run: as §3

T1 sequence (P08183 whole entry): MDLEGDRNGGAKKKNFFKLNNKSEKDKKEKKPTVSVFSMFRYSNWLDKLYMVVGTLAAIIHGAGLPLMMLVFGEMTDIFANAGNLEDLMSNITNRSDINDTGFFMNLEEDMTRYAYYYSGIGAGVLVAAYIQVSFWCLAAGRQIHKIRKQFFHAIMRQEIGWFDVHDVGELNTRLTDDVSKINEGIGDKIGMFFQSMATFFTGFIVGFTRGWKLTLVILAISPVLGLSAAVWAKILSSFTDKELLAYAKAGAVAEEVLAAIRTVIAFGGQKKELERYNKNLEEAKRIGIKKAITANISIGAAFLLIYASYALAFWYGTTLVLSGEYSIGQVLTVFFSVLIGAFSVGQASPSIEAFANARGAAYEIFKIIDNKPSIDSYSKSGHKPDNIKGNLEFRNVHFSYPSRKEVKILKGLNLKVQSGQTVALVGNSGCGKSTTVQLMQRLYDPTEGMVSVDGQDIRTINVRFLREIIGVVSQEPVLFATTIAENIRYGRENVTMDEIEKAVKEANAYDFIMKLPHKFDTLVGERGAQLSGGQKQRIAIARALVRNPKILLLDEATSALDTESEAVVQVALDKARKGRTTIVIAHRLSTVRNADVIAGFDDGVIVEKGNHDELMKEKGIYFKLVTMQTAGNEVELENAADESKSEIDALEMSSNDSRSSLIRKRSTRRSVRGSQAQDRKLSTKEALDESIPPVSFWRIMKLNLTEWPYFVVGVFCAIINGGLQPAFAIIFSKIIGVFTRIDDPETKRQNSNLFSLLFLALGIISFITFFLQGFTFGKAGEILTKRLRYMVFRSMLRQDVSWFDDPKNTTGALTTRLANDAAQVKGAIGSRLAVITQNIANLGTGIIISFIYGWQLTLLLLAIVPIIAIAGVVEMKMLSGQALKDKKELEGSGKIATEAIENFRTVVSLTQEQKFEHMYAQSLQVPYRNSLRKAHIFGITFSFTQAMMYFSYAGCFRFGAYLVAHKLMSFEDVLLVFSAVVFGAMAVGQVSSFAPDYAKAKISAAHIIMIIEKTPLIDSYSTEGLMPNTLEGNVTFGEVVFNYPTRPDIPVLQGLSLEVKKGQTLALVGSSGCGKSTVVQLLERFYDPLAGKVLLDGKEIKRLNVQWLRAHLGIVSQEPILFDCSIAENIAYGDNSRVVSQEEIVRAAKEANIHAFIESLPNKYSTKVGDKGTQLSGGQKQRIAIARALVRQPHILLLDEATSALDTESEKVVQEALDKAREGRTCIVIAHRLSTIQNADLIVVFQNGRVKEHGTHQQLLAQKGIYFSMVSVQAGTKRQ

`COc1ccc2c3c(c4cc(OC)c(OC)cc4c2c1)C[C@@]1(CO)CCCN1C3` was tested, and the Activity [1] was 37.1%, the inhibition [2] was “Active” and the Activity [3] was 67.01%. The Activity [4] was 18.53%, the “fractional inhibitory concentration index (FICI)” value [5] was 0.653 and the Activity [6] was 2.31%. The IC50 [7] was 60 nM, the Activity [8] was 68.38% and the Activity [9] was 11.37%. The inhibition [10] was “Active”, the inhibition [11] was “Dose-dependent effect” and the Activity [12] was “Non-toxic”. The Activity [13] was 69.43%, the Activity [14] was “Active” and the Activity [15] was 10.78%. The Activity [16] was “inactive”, the Activity [17] was 66.07% and the IC50 [18] was 80 nM. The Activity [19] was 20.71%, the inhibition [20] was “Active” and the IC50 [21] was 160 nM. For the same compound, the inhibition [22] was “Active”, the Activity [23] was 1.21% and the inhibition [24] was “Active”.
